Results published in ChEMBL document CHEMBL1153582, “Expedient solid-phase synthesis of both symmetric and asymmetric diol libraries targeting aspartic proteases” (Bioorg Med Chem Lett, 2009).

Legend:
[1] = target: Protease (Human immunodeficiency virus 1, UniProt Q9YQ12); experiment: Inhibition of HIV1 protease by fluorescence microplate assay
Outline: (§1)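 Library products were used as crude material, without purification, for direct in situ screening in a standard fluorescence microplate assay. IC50 was taken from inhibition curves plotted against log inhibitor concentration in nM.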

[2] = target: Plasmepsin II (Plasmodium falciparum, UniProt P46925); experiment: Inhibition of Plasmodium falciparum plasmepsin-2 in fluorescence microplate assay; outline: as §1
Chain of Plasmepsin II (P46925 whole entry): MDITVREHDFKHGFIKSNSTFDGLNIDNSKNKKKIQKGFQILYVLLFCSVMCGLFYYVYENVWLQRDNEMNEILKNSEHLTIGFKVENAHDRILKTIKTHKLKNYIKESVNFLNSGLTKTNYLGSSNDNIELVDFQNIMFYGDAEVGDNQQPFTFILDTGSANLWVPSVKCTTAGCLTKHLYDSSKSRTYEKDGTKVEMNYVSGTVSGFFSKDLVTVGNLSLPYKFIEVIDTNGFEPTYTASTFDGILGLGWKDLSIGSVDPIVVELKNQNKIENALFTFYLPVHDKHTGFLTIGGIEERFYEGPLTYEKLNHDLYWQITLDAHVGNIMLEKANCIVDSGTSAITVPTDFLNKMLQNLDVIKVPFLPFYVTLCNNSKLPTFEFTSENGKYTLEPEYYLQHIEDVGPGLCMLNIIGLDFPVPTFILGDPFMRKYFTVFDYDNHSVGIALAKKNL

[3] = target: Plasmepsin I (Plasmodium falciparum, UniProt P39898); experiment: Inhibition of Plasmodium falciparum plasmepsin-1 in fluorescence microplate assay; outline: as §1
Chain of Plasmepsin I (P39898 whole entry): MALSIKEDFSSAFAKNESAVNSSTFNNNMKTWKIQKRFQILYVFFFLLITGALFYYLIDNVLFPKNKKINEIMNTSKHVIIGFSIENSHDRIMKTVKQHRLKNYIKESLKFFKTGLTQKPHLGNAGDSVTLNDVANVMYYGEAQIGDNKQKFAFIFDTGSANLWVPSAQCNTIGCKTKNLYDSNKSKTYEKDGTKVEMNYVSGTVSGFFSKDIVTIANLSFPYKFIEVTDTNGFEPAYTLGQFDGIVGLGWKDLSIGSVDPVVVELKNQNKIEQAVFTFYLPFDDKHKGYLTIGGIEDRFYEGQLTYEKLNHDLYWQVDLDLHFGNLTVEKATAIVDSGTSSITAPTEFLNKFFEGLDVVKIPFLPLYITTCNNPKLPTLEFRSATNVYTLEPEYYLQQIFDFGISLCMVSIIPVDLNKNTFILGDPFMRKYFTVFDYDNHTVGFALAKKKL

Chain of Protease (Q9YQ12 whole entry): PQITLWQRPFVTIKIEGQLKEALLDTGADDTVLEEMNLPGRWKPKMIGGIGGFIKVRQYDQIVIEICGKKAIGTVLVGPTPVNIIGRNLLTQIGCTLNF

IC50 [1] [µM] | IC50 [2] [µM] | IC50 [3] [µM] | Ki [1] [nM] | Compound
> 25 | > 25 | 2.64 | – | CC(C)C[C@H](NC(=O)CC1CCCCC1)[C@@H](O)[C@H](O)[C@H](CC(C)C)NC(=O)CC1CCCCC1
1.31 | > 25 | > 25 | – | COc1ccccc1C(=O)N[C@@H](CC(C)C)[C@@H](O)[C@H](O)[C@H](CC(C)C)NC(=O)c1ccccc1OC
> 25 | 11.8 | > 25 | – | O=C(N[C@@H](Cc1ccccc1)[C@@H](O)[C@H](O)[C@H](Cc1ccccc1)NC(=O)c1ccc(F)cc1Cl)c1ccc2c(c1)OCCO2
0.395 | > 25 | > 25 | 400 | O=C(N[C@@H](Cc1ccccc1)[C@@H](O)[C@H](O)[C@H](Cc1ccccc1)NC(=O)c1ccc(F)cc1Cl)c1ccc(F)cc1Cl
> 25 | 12.7 | > 25 | – | Cc1ccc(C(=O)N[C@@H](Cc2ccccc2)[C@@H](O)[C@H](O)[C@H](Cc2ccccc2)NC(=O)C2CCOC2)cn1 (some centres undefined)
> 25 | 3.91 | 4.39 | – | O=C(CC1CCCCC1)N[C@@H](Cc1ccccc1)[C@@H](O)[C@H](O)[C@H](Cc1ccccc1)NC(=O)CC1CCCCC1
